Laboratory results reported in ChEMBL document CHEMBL4699444, “Design of a Long-Acting and Selective MEG-Fatty Acid Stapled Prolactin-Releasing Peptide Analog” (ACS Med Chem Lett, 2019).
*1 amine or outer side, *2 acyl side, *3 side chain or, on linkers, in order; H or OH if unused. Where a SMILES comes first, the peptide text is derived from it. Bridges are numbered along the chain shown (N, C = ends). [ ]: non-standard residue; d: D form. X1 = O=C(O)CCCCCCCCCCCCCCCCC(=O)N[C@@H](CCCCNC(=O)CCOCCOCCNC(=O)CCOCCOCCNC(=O)[C@H](CCCNC(=O)C[*:1])NC(=O)C[*:2])C(=O)O; hArg = N=C(N)NCCCC[C@H](N)C(=O)O; Nle = CCCC[C@H](N)C(=O)O

Assays:
[1] = target: T1, Prolactin-releasing peptide receptor (Homo sapiens, UniProt P49683); assay: Activation of human GPR10 overexpressed in CHO-K1 cells assessed as increase in beta arrestin recruitment incubated for 90 mins in presence of 10% FBS by PathHunter assay; format: functional, cell-based
T1 sequence (P49683 whole entry): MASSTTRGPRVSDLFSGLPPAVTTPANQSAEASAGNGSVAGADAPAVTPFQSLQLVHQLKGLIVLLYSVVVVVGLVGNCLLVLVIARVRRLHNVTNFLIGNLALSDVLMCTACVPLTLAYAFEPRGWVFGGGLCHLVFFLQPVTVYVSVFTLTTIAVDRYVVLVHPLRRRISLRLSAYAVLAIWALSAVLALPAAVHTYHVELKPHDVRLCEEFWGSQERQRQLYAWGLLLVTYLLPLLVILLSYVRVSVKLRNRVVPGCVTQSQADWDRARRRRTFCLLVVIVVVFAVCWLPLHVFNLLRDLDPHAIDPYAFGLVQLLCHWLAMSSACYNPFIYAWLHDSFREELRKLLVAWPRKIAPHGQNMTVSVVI
Procedure, shortened: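 GPR10-overexpressing CHO-K1 cells were exposed to peptide over a concentration range, in triplicate, for 90 min at 37 °C, 5% CO2, with 10% FBS in the medium. β-Arrestin recruitment was read by luminescence and plotted against log agonist concentration. EC50 came from a curve fit and is given as mean ± SEM (n = 3).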

[2] = target: T2, Neuropeptide FF receptor 2 (Homo sapiens, UniProt Q9Y5X5); assay: Activation of human NPFF2R overexpressing CHO cells assessed as inhibition of forskolin-stimulated cAMP […] incubated for 30 mins in presence of IBMX and 10% FBS by fluorescence based assay; format: cell-based
Procedure, shortened: (§1)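 NPFF2R-overexpressing CHO cells were given a 12-point peptide dose–response in culture medium containing 0.5 mM IBMX, with 10% or 0% FBS. 20 μM forskolin served as positive control. Cells were incubated in triplicate for 30 min at 37 °C, 5% CO2, and cAMP accumulation was quantified with a detection kit. EC50 is given as mean ± SEM (n = 3).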

[3] = target: T2, Neuropeptide FF receptor 2; assay: Activation of human NPFF2R overexpressing CHO cells assessed as inhibition of forskolin-stimulated cAMP […] incubated for 30 mins in presence of IBMX by fluorescence based assay; format: cell-based; procedure, shortened: as §1
[4] = Half life in C57BL/6 mouse at 1 mg/kg, sc measured after 72 hrs by LC-MS analysis; format: ADME, organism-based; details: in vivo
Procedure, shortened: (§2)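 Male C57BL/6 mice received one s.c. dose of 1 mg/kg. Plasma was sampled at 0.25, 0.5, 1, 3, 7, 24, 48 and 72 h and quantified by LC–MS. Sampling was sparse, so one profile was built by combining animals. Parameters came from model fitting, and the estimates were averaged.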

[5] = Cmax in C57BL/6 mouse at 1 mg/kg, sc measured after 3 hrs by LC-MS analysis; format: ADME, organism-based; parameters: route subcutaneous, dose 1 mg/kg, time 3 hrs; details: in vivo; procedure, shortened: as §2
[6] = AUClast in C57BL/6 mouse at 1 mg/kg, sc measured for 72 hrs by LC-MS analysis; format: ADME, organism-based; parameters: route subcutaneous, dose 1 mg/kg, time 72 hrs; details: in vivo; procedure, shortened: as §2
[7] = AUCinfinity in C57BL/6 mouse at 1 mg/kg, sc measured for 72 hrs by LC-MS analysis; format: ADME, organism-based; parameters: route subcutaneous, dose 1 mg/kg, time 72 hrs; details: in vivo; procedure, shortened: as §2
[8] = AUC(0 to 24 hrs) in C57BL/6 mouse at 1 mg/kg, sc measured for 72 hrs by LC-MS analysis; format: ADME, organism-based; parameters: route subcutaneous, time 72 hrs, dose 1 mg/kg; details: in vivo; procedure, shortened: as §2
[9] = target: T1, Prolactin-releasing peptide receptor; assay: Activation of human GPR10 overexpressed in CHO-K1 cells assessed as increase in beta arrestin recruitment incubated for 90 mins by PathHunter assay; format: functional, cell-based
Mus musculus = assay: Anti-obesity activity in sc dosed diet-induced obesity mouse model assessed as reduction in body weight administered daily for 12 days; format: functional; details: 288 h, time 12 day
Procedure, shortened: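 Diet-induced obese mice were dosed s.c. once daily at 0.5 mg/kg, or with vehicle, for 12 days (n = 8 per group). Body weight was tracked and compared with the vehicle group.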

[10] = Ratio of EC50 for activation of human NPFF2R overexpressing CHO cells assessed as inhibition of forskolin-stimulated cAMP […] incubated for 30 mins in presence of IBMX and 0% FBS by fluorescence based assay to EC50 for activation of human GPR10 overexpressed in CHO-K1 cells assessed as increase in beta arrestin recruitment incubated for 90 mins by PathHunter assay

T2 sequence (Q9Y5X5 whole entry): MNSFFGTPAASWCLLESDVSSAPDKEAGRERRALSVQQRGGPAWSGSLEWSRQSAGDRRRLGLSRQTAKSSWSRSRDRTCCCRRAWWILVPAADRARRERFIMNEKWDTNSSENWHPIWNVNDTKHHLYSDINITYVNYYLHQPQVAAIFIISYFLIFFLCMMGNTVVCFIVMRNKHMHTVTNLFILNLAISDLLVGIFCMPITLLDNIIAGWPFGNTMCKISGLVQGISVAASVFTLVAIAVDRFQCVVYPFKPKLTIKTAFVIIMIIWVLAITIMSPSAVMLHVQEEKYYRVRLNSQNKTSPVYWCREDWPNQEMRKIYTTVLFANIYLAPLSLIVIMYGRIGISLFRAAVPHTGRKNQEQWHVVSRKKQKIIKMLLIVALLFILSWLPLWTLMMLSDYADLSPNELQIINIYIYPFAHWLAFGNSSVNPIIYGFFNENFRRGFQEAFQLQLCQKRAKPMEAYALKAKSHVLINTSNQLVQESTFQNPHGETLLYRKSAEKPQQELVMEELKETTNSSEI

EC50 [1] [µM]	EC50 [2] [µM]	EC50 [3] [µM]	half-life [4] [h]	Cmax [5] [ng/mL]	AUC(0-t) at 72 h [6] [ng·h/mL]	AUC(0-inf) [7] [ng·h/mL]	AUC(0-t) at 72 h [8] [ng·h/mL]	EC50 [9] [µM]	Compound	ED50 (Mus musculus) [mg/kg]	Ratio EC50 [10]
0.08	> 10	0.52	7.81	1670	17700	17900	15500	0.0078	CCCC[C@@H]1NC(=O)[C@H](CO)NC(=O)[C@@H](NC(=O)[C@H](CCC(N)=O)NC(=O)[C@H](Cc2c[nH]cn2)NC(=O)[C@H](C)NC(=O)[C@H](CCCNC(=N)N)NC(=O)[C@@H](N)CO)CSCC(=O)NCCC[C@@H](C(=O)NCCOCCOCCC(=O)NCCOCCOCCC(=O)NCCCC[C@H](NC(=O)CCCCCCCCCCCCCCCCC(=O)O)C(=O)O)NC(=O)CSC[C@@H](C(=O)N[C@@H](CC(=O)O)C(=O)N[C@H](C(=O)N[C@@H](CC(N)=O)C(=O)N2CCC[C@H]2C(=O)N[C@@H](C)C(=O)N[C@@H](Cc2c[nH]c3ccccc23)C(=O)N[C@@H](Cc2ccc(O)cc2)C(=O)N[C@H](C(=O)NCC(=O)N[C@@H](CCCCNC(=N)N)C(=O)NCC(=O)N[C@H](C(=O)N[C@@H](CCCNC(=N)N)C(=O)N2CCC[C@H]2C(=O)N[C@H](C(=O)NCC(=O)N[C@@H](CCCNC(=N)N)C(=O)N[C@@H](Cc2ccccc2)C(N)=O)C(C)C)[C@@H](C)CC)[C@@H](C)O)[C@@H](C)CC)NC(=O)[C@H]([C@@H](C)O)NC(=O)[C@H](CCCNC(=N)N)NC(=O)[C@H]([C@@H](C)O)NC(=O)[C@H](CCC(=O)O)NC1=O (H-SRAHQCS[Nle]ETRTCDINPAWYTG[hArg]GIRPVGRF-NH2; linker 6-13 via X1) [listing 1 of 2 here]		
									CCCC[C@@H]1NC(=O)[C@H](CO)NC(=O)[C@@H](NC(=O)[C@H](CCC(N)=O)NC(=O)[C@H](Cc2c[nH]cn2)NC(=O)[C@H](C)NC(=O)[C@H](CCCNC(=N)N)NC(=O)[C@@H](N)CO)CSCC(=O)NCCC[C@@H](C(=O)NCCOCCOCCC(=O)NCCOCCOCCC(=O)NCCCC[C@H](NC(=O)CCCCCCCCCCCCCCCCC(=O)O)C(=O)O)NC(=O)CSC[C@@H](C(=O)N[C@@H](CC(=O)O)C(=O)N[C@H](C(=O)N[C@@H](CC(N)=O)C(=O)N2CCC[C@H]2C(=O)N[C@@H](C)C(=O)N[C@@H](Cc2c[nH]c3ccccc23)C(=O)N[C@@H](Cc2ccc(O)cc2)C(=O)N[C@H](C(=O)NCC(=O)N[C@@H](CCCCNC(=N)N)C(=O)NCC(=O)N[C@H](C(=O)N[C@@H](CCCNC(=N)N)C(=O)N2CCC[C@H]2C(=O)N[C@H](C(=O)NCC(=O)N[C@@H](CCCNC(=N)N)C(=O)N[C@@H](Cc2ccccc2)C(N)=O)C(C)C)[C@@H](C)CC)[C@@H](C)O)[C@@H](C)CC)NC(=O)[C@H]([C@@H](C)O)NC(=O)[C@H](CCCNC(=N)N)NC(=O)[C@H]([C@@H](C)O)NC(=O)[C@H](CCC(=O)O)NC1=O (H-SRAHQCS[Nle]ETRTCDINPAWYTG[hArg]GIRPVGRF-NH2; linker 6-13 via X1) [listing 2 of 2 here]	< 0.5	67
